Measured values: ChEMBL document CHEMBL1133563, “Development of new hydroxamate matrix metalloproteinase inhibitors derived from functionalized 4-aminoprolines” (J Med Chem, 2000)

Columns and labels:
Stromelysin-1 = Stromelysin-1 (Homo sapiens, UniProt P08254); assay: In vitro inhibitory activity against matrix metalloprotease -3 (stromelysin)
Matrilysin = biological target: T1, Matrilysin (Homo sapiens, UniProt P09237); assay: In vitro inhibitory activity against matrix metalloprotease-7 (matrilysin, MMP-7)
T1 sequence (P09237 whole entry): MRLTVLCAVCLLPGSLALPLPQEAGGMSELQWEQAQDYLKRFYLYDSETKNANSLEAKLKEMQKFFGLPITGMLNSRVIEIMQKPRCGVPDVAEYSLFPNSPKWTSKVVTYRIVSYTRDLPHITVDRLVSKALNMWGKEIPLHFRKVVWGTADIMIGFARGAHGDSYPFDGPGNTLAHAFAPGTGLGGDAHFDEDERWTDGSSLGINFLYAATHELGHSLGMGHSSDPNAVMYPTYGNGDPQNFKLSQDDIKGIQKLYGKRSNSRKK
Outline: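 Human recombinant truncated enzymes, final MMP-1 8 nM, MMP-3 16 nM, MMP-7 2 nM. Quenched-fluorescence assay with Mca-Pro-Leu-Gly-Leu-Dpa-Ala-Arg-NH₂ (4 µM) in 50 mM Tris pH 7.5, 0.2 M NaCl, 5 mM CaCl₂, 0.02% Brij-35 at 25 °C. Fluorescence (ex 328/em 393 nm) read kinetically for 30 min.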

Collagenase 3 = Collagenase 3 (Homo sapiens, UniProt P45452); assay: In vitro inhibitory activity against human recombinant matrix metalloprotease-13 (collagenase-3)
Interstitial collagenase = biological target: T2, Interstitial collagenase (Homo sapiens, UniProt P03956); assay: In vitro inhibitory activity against matrix metalloprotease -1 (collagenase-1)
T2 sequence (P03956 whole entry): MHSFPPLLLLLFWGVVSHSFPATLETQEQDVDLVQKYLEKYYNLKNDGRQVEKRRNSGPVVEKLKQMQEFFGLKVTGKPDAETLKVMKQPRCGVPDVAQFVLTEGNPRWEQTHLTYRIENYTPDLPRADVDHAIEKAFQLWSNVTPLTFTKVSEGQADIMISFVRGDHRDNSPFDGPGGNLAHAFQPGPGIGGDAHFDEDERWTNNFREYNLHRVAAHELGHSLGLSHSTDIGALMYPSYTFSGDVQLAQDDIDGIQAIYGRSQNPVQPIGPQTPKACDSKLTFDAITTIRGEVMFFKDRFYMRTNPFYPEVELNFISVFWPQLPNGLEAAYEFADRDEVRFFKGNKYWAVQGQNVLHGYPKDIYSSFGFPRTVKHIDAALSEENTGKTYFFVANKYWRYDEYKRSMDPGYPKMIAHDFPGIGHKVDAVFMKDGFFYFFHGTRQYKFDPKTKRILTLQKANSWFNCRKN

[1] = biological target: 72 kDa type IV collagenase (Homo sapiens, UniProt P08253); assay: In vitro inhibitory activity against matrix metalloprotease -2 (gelatinase-A)
Chain of 72 kDa type IV collagenase (P08253 whole entry): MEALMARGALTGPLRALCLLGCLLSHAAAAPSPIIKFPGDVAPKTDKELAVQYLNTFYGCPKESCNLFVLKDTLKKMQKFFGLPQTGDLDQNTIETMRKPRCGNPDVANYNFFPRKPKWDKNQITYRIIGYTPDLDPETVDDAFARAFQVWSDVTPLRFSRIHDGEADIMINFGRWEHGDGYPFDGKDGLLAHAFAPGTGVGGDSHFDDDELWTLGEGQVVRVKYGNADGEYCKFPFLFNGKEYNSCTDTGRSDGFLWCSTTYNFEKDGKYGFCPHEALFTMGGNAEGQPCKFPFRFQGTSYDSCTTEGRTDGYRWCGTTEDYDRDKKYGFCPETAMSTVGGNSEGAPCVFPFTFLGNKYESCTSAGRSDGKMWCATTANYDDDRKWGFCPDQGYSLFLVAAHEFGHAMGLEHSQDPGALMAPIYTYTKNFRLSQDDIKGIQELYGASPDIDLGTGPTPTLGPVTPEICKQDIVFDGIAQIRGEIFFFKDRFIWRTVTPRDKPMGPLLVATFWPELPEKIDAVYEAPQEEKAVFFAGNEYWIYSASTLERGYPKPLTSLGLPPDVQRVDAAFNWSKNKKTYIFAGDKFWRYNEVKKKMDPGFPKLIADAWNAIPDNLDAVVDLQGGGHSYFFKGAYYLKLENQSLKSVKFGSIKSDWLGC

Chain of Stromelysin-1 (P08254 whole entry): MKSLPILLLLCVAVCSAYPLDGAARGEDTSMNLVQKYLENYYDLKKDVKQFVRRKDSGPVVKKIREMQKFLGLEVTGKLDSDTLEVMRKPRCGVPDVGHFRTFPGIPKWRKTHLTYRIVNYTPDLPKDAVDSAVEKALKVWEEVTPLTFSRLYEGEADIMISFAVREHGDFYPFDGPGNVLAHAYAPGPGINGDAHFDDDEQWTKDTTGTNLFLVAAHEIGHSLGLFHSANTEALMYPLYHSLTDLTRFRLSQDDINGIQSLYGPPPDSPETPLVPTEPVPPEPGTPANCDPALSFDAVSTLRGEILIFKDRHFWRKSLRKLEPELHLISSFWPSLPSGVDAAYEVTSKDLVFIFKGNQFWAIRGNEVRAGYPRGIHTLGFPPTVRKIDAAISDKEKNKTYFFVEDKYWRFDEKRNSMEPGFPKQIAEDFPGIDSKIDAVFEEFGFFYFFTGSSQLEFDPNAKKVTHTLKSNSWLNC

SMILES	IC50 (Stromelysin-1) [µM]	IC50 (Matrilysin) [µM]	IC50 (Collagenase 3) [µM]	IC50 (Interstitial collagenase) [µM]	IC50 [1] [µM]
CC(C)COc1ccc(S(=O)(=O)N2C[C@@H](N3C(=O)CN(C)C3=O)C[C@@H]2C(=O)NO)cc1	0.003	2.3	0.0028	0.3	
O=C(NO)[C@H]1C[C@H](N2CCCCC2)CN1S(=O)(=O)c1ccc(Oc2ccccc2)cc1	0.008	0.61	< 0.0004	0.017	
CCCCOc1ccc(S(=O)(=O)N2C[C@@H](N3C(=O)CN(CCC)C3=O)C[C@@H]2C(=O)NO)cc1	0.01	1.2	0.0003	0.57	0.0004
COc1ccc(S(=O)(=O)N2C[C@@H](N3CCCCC3)C[C@@H]2C(=O)NO)cc1	0.048	7.4	0.001		0.006
CCOc1ccc(S(=O)(=O)N2C[C@@H](N3C(=O)CN(C)C3=O)C[C@@H]2C(=O)NO)cc1	0.033	7.5	0.004	0.58	
CN1CC(=O)N([C@H]2C[C@H](C(=O)NO)N(S(=O)(=O)c3ccc(Oc4ccncc4)cc3)C2)C1=O	0.011	7.4	0.0007	0.6	
O=C(NO)[C@H]1C[C@H](N2CCCC2)CN1S(=O)(=O)c1ccc(Oc2ccc(F)cc2)cc1	0.004	0.85	< 0.0004	0.02	
COc1ccc(S(=O)(=O)N2C[C@@H](N3CCS(=O)(=O)CC3)C[C@@H]2C(=O)NO)cc1	0.023	7.1	0.001	0.3	
CCCCOc1ccc(S(=O)(=O)N2C[C@@H](NS(C)(=O)=O)C[C@@H]2C(=O)NO)cc1		3.9	0.0007	1.3	0.0008
COc1ccc(S(=O)(=O)N2C[C@@H](N3CCOCC3)C[C@@H]2C(=O)NO)cc1	0.014			0.22	0.006
CCCCOc1ccc(S(=O)(=O)N2C[C@@H](NC(=O)[C@@H](O)CC(C)C)C[C@@H]2C(=O)NO)cc1	0.01	2.4	0.0009	0.44	
O=C(NO)[C@H]1C[C@H](N2CCOCC2)CN1S(=O)(=O)c1ccc(Oc2ccccc2)cc1	0.007	0.71	< 0.0004	0.019	
CCCCOc1ccc(S(=O)(=O)N2C[C@@H](N)C[C@@H]2C(=O)NO)cc1	0.008			0.38	
COc1ccc(S(=O)(=O)N2C[C@@H](NC(=O)[C@H](Cc3ccccc3)OCc3ccccc3)C[C@@H]2C(=O)NO)cc1	0.01		0.002	0.24	0.0002
C=CCN1CC(=O)N([C@H]2C[C@H](C(=O)NO)N(S(=O)(=O)c3ccc(OCCOC)cc3)C2)C1=O	0.046	11	0.002	2.9	0.002
COc1ccc(S(=O)(=O)N2C[C@@H](N3CCCS3(=O)=O)C[C@@H]2C(=O)NO)cc1	0.013	1.4	0.0004	0.042	
C=CCN1CC(=O)N([C@H]2C[C@H](C(=O)NO)N(S(=O)(=O)c3ccc(OCCC)cc3)C2)C1=O	0.011	2.6	0.0004	0.35	0.0008
COc1ccc(S(=O)(=O)N[C@H]2C[C@H](C(=O)NO)N(S(=O)(=O)c3ccc(OC)cc3)C2)cc1	0.036	3	0.002	0.35	0.003
CCCCOc1ccc(S(=O)(=O)N2C[C@@H](NS(=O)(=O)c3cn(C)cn3)C[C@@H]2C(=O)NO)cc1	0.006			0.7	
CS(=O)(=O)N[C@H]1C[C@H](C(=O)NO)N(S(=O)(=O)c2ccc(Oc3ccncc3)cc2)C1	0.022	> 10	0.0008	0.45	
CCCOc1ccc(S(=O)(=O)N2C[C@@H](N3CCCS3(=O)=O)C[C@@H]2C(=O)NO)cc1	0.008	0.84	< 0.0004	0.1	
CCCOc1ccc(S(=O)(=O)N2C[C@@H](N3CCCCC3)C[C@@H]2C(=O)NO)cc1	0.009	0.62	0.0004	0.21	
CCCCCc1ccc(S(=O)(=O)N2C[C@@H](N3CCCCC3)C[C@@H]2C(=O)NO)cc1	0.012	9.8	0.0009	2	
CCCOc1ccc(S(=O)(=O)N2C[C@@H](N3C(=O)CN(C)C3=O)C[C@@H]2C(=O)NO)cc1	0.009	2.6	0.0003	0.26	
O=C(NO)[C@H]1C[C@H](N2CCCC2)CN1S(=O)(=O)c1ccc(Oc2ccccc2)cc1	0.005	0.79	< 0.0004	0.019	
CCCCOc1ccc(S(=O)(=O)N2C[C@@H](N3CCCS3(=O)=O)C[C@@H]2C(=O)NO)cc1	0.013	0.68	< 0.0004	0.23	
CCCCCc1ccc(S(=O)(=O)N2C[C@@H](N3CCOCC3)C[C@@H]2C(=O)NO)cc1	0.012	7.4	0.0007		
COc1ccc(S(=O)(=O)N2C[C@@H](N3C(=O)CN(C)C3=O)C[C@@H]2C(=O)NO)cc1	0.008	1.8	0.0005	0.2	
CN1CC(=O)N([C@H]2C[C@H](C(=O)NO)N(S(=O)(=O)c3ccc(Oc4ccccc4)cc3)C2)C1=O	0.006	0.31	< 0.0004	0.021	

More lines, now with the values ahead:

IC50 (Stromelysin-1) [µM]	IC50 (Matrilysin) [µM]	IC50 (Collagenase 3) [µM]	IC50 (Interstitial collagenase) [µM]	IC50 [1] [µM]	SMILES
0.008	3.5	0.001	0.14		CCCOc1ccc(S(=O)(=O)N2C[C@@H](NC(=O)[C@H](C)O)C[C@@H]2C(=O)NO)cc1
0.3		0.027	3.1		CNC(=O)N[C@H]1C[C@H](C(=O)NO)N(S(=O)(=O)c2ccc(OC)cc2)C1
0.042	2.7	0.002	0.26	0.002	COc1ccc(S(=O)(=O)N2C[C@@H](NS(C)(=O)=O)C[C@@H]2C(=O)NO)cc1
0.057	1.4		0.56		COc1ccc(S(=O)(=O)N2C[C@@H](NCCc3ccccc3)C[C@@H]2C(=O)NO)cc1
0.002	8.5	0.001	0.087	0.0007	CCCN(C(=O)[C@H](C)O)[C@H]1C[C@H](C(=O)NO)N(S(=O)(=O)c2ccc(OC)cc2)C1
0.01		0.017	0.27	0.0022	COc1ccc(S(=O)(=O)N2C[C@@H](N(Cc3cccnc3)C(=O)C(C)C)C[C@@H]2C(=O)NO)cc1
0.4			> 1		COc1ccc(S(=O)(=O)N2C[C@@H](NC(=O)c3ccc(-c4ccccc4)cc3)C[C@@H]2C(=O)NO)cc1
0.01	0.92	0.0008	0.033	0.0008	CCCN([C@H]1C[C@H](C(=O)NO)N(S(=O)(=O)c2ccc(OC)cc2)C1)S(C)(=O)=O
0.03	> 10	0.003	0.5		CCCOc1ccc(S(=O)(=O)N2C[C@@H](NC(=O)COC)C[C@@H]2C(=O)NO)cc1
0.087	2.2	0.005			CCCN[C@H]1C[C@H](C(=O)NO)N(S(=O)(=O)c2ccc(OC)cc2)C1
0.014	4.9	0.0007	1.2		CCCCOc1ccc(S(=O)(=O)N2C[C@@H](NC(=O)COC)C[C@@H]2C(=O)NO)cc1
0.006	0.52	0.0005	0.019		COc1ccc(S(=O)(=O)N2C[C@@H](N(C)S(C)(=O)=O)C[C@@H]2C(=O)NO)cc1
0.007			0.14	0.0003	COc1ccc(S(=O)(=O)N2C[C@@H](NC(=O)[C@H](C)OCc3ccccc3)C[C@@H]2C(=O)NO)cc1
0.008	1.7	0.0008	0.27		CCCCOc1ccc(S(=O)(=O)N2C[C@@H](NC(=O)[C@@H](O)C(C)C)C[C@@H]2C(=O)NO)cc1
0.01	4.2	0.0009	1.2		CCCCOc1ccc(S(=O)(=O)N2C[C@@H](NC(=O)[C@H](C)O)C[C@@H]2C(=O)NO)cc1
